Results gathered from unrelated publications.
Lines come from different studies, so protocols differ.
Target: Casein kinase I isoform epsilon (CSNK1E, Homo sapiens, UniProt P49674)

Compound	read-out	method	concentration	remaining binding
FC(F)(F)Oc1cccc(-c2cnc3ccc(-c4ccncc4)nn23)c1	cell-free assay	competition with immobilised ligand	5 µM	12%
CC(=O)C1=C(C)N(c2cccc(C(F)(F)F)c2)C(=O)N[C@@H]1c1ccc(C#N)nc1	cell-free assay	competition with immobilised ligand	1 µM	100%
N[C@@H]1CCN(c2nccc(-c3cnn4ncccc34)n2)C1	binding	–	1 µM	31%
CC(=O)N1CCC(c2ccc(C(=O)NC3=NCCN3)cc2C(F)(F)F)CC1	cell-free assay	competition with immobilised ligand	1 µM	100%
CN(c1nccc(-c2cnn3ncccc23)n1)C1CC1	binding	–	1 µM	100%
O=c1nc(-c2ccccn2)sc2ccccc12	binding	competition with immobilised ligand	1 µM	88%
O=C(NCC1CCOCC1)c1n[nH]cc1NC(=O)c1c(F)cccc1F	binding	competition with immobilised ligand	1 µM	81%
CC(=O)N1CCC(c2ccc(C(=O)NC(=N)N)cc2C(F)(F)F)CC1	cell-free assay	competition with immobilised ligand	1 µM	100%
O=C(NCCCN1CCOCC1)c1ccc(Nc2ncc(Cl)c(-c3ccc(Cl)s3)n2)cc1	binding	competition with immobilised ligand	1 µM	100%
F[C@@H]1CCN(c2nccc(-c3cnn4ncccc34)n2)C1	binding	–	1 µM	85%
O=C(NCCCN1CCOCC1)c1ccc(Nc2nccc(-c3cc4ccccc4s3)n2)cc1	binding	competition with immobilised ligand	1 µM	100%
CN(C)c1nccc(-c2cnc3ncccn23)n1	binding	–	1 µM	65%
COc1cnc(Nc2cccc(S(N)(=O)=O)c2)nc1N1CCN(c2ccccc2)CC1	binding	competition with immobilised ligand	1 µM	100%
COc1ncc2cc3ccccc3nc2c1C#N	cell-free assay	competition with immobilised ligand	5 µM	86%
Cc1cc(NC(=O)c2cccc(S(F)(F)(F)(F)F)c2)cc(-n2ccn3nc(-c4cccnc4)cc23)c1	cell-free assay	competition with immobilised ligand	1 µM	75.7%
C[C@@H]1CCN(c2nccc(-c3cnn4ncccc34)n2)C1	binding	–	1 µM	86%
C[C@@H](c1ccc(-n2cnc3c(N)ncnc32)cc1)N1CCc2nn(C)c(Cc3ccccc3)c2C1=O	binding	competition with immobilised ligand	0.1 µM	83%
Cc1cc(C)c(-n2ccn3nc(-c4cccnc4)cc23)cc1NC(=O)c1cc(C#N)cc(S(F)(F)(F)(F)F)c1	cell-free assay	competition with immobilised ligand	0.1 µM	98.7%
c1cncc(-c2cccc(Nc3nccc(NC4CCCCC4)n3)c2)c1	binding	competition with immobilised ligand	10 µM	11%
O=C(c1ccc(Nc2ncc(Cl)c(-c3cc4ccccc4s3)n2)cc1)N1CCC(N2CCCC2)CC1	binding	competition with immobilised ligand	1 µM	100%
CN(c1ccnc(CNc2nc(Nc3ccc4c(c3)CC(=O)N4)ncc2C(F)(F)F)n1)S(C)(=O)=O	cell-free assay	competition with immobilised ligand	1 µM	100%
c1cnn2ncc(-c3ccnc(N4CCC45COC5)n3)c2c1	binding	–	1 µM	53%
